Among the data in ChEMBL document CHEMBL1629614, “Inhibition of methionyl-tRNA synthetase by REP8839 and effects of resistance mutations on enzyme activity” (Antimicrob Agents Chemother, 2009) are kcat/Km, Km and kcat values, retold here.

For data set [1], the system named is Staphylococcus aureus. Nature of the data set: Ratio of Kcat to Km for Staphylococcus aureus MetRS in presence of tRNA.
Data set [2] is filed under the species Homo sapiens. Nature of the data set: Activity of human mitochondrial MetRS by ATP:PPi exchange assay in presence of methionine.
Data set [3] relates to Staphylococcus aureus. In words: Ratio of Kcat to Km for Staphylococcus aureus MetRS in presence of methionine.
Data set [4] concerns Escherichia coli. In words: Activity of Escherichia coli MetRS by ATP:PPi exchange assay in presence of ATP.
Data set [5] has as its system Staphylococcus aureus. Nature of the data set: Activity of Staphylococcus aureus MetRS by ATP:PPi exchange assay in presence of ATP. The essentials: (§1)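 Purified S. aureus MetRS (wild type or mutant; E. coli-expressed, ammonium sulfate cut, anion exchange) at 30 nM. ATP:PPi exchange at 30°C in 100 mM Tris-HCl pH 8.0, 5–10 mM Mg acetate, 80 mM KCl, 2.5 mM DTT, [32P]PPi plus cold PPi equal to ATP. Quenched with EDTA over 1–10 min, PEI-cellulose TLC, phosphorimager. Initial velocities versus varied ATP or methionine fit to Michaelis-Menten.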

In data set [6] the test system is Streptococcus pneumoniae. Nature of the data set: Activity of Streptococcus pneumoniae MetRS1 by ATP:PPi exchange assay in presence of ATP.
For data set [7], the system named is Staphylococcus aureus. Nature of the data set: Activity of […] by scintillation proximity assay in presence of tRNA. (SPA uses beads or plates that emit light when radiolabelled molecules are held near them.)
Data set [8] relates to Staphylococcus aureus. Nature of the data set: Activity of Staphylococcus aureus MetRS by ATP:PPi exchange assay in presence of methionine. The essentials:
as §1

Data set [9] has as its system Staphylococcus aureus. In words: Ratio of Kcat to Km for Staphylococcus aureus MetRS in presence of ATP. In short, it runs like this:
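Purified recombinant S. aureus MetRS (30 nM) was assayed by ATP:PPi exchange at 30°C in Tris pH 8.0 with Mg acetate, KCl and DTT. [32P]PPi was matched to ATP, and ATP or methionine was varied. Time points from 1 to 10 min were quenched with EDTA, separated by PEI-cellulose TLC and read by phosphorimager. Initial rates were fitted to Michaelis-Menten.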

Data set [10] relates to Streptococcus pneumoniae. Nature of the data set: Activity of Streptococcus pneumoniae MetRS1 by ATP:PPi exchange assay in presence of methionine.
Data set [11] concerns Escherichia coli. Nature of the data set: Activity of Escherichia coli MetRS by ATP:PPi exchange assay in presence of methionine.
The species named for data set [12] is Homo sapiens. Nature of the data set: Activity of human mitochondrial MetRS by ATP:PPi exchange assay in presence of ATP.
The subject of data set [13] is C=C(F)c1sc(CNCCCNc2cc(=O)c3ccccc3[nH]2)c(C)c1Br. In words: Activity of Bacillus stearothermophilus MetRS by ATP:PPi exchange assay in presence of ATP. The settings on record: Geobacillus stearothermophilus.
Data set [14] shares this test system. In words: Activity of Bacillus stearothermophilus MetRS by ATP:PPi exchange assay in presence of methionine. The settings on record: Geobacillus stearothermophilus.

Sequence of Methionine--tRNA ligase (Geobacillus stearothermophilus), P23920 (P23920 whole entry): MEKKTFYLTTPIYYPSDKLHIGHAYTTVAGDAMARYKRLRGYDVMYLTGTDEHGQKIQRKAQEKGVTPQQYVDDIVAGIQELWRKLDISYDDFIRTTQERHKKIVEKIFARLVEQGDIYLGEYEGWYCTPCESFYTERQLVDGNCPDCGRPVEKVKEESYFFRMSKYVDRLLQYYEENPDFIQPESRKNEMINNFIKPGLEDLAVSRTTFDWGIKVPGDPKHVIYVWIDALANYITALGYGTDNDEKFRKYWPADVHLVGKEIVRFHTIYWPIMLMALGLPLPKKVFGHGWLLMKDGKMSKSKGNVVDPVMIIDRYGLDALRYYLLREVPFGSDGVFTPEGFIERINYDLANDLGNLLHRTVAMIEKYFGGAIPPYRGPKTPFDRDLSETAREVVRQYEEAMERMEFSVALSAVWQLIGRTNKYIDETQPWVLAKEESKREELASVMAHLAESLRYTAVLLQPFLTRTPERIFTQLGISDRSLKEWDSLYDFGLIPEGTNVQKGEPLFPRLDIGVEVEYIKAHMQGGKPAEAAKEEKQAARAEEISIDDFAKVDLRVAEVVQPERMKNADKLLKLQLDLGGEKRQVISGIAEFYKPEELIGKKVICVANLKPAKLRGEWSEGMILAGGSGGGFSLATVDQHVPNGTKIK

Broadly, the kcat/Km is the turnover number divided by the Michaelis constant. One may read the Km as the concentration of substrate that gives half-maximal velocity. A word on the kcat: it is the maximal rate divided by the concentration of active sites. `C=C(F)c1sc(CNCCCNc2cc(=O)c3ccccc3[nH]2)c(C)c1Br`: the catalytic efficiency (kcat/Km) in the data set on Staphylococcus aureus [1] came to 490000 M⁻¹ s⁻¹; in the data set with Staphylococcus aureus [3] it was 250000 M⁻¹ s⁻¹; in the data set with Staphylococcus aureus [9], 50000 M⁻¹ s⁻¹. The Km was determined as 20 µM in the data set listed under Homo sapiens [2]; 20 µM in the data set on Escherichia coli [4]; 500 µM in the data set with Staphylococcus aureus [5]; 514 µM in the data set with Streptococcus pneumoniae [6]; 1 µM in the data set with Staphylococcus aureus [7]; 100 µM in the data set with Staphylococcus aureus [8]. Besides, the Km with Streptococcus pneumoniae [10] came out at 53 µM; with Escherichia coli [11], 20 µM; in the data set listed under Homo sapiens [12] it was 85 µM. Besides, in the data set on Staphylococcus aureus [7], the kcat was 0.49 s⁻¹.

Take “Methionine--tRNA ligase (Geobacillus stearothermophilus), P23920”: the Km in [13] was found to be 1 µM; in data set [14], 6 µM.
